Data set [1] relates to RAW264.7. The data set can be described thus: Inhibition of LPS-induced IL6 production in mouse RAW264.7 cells at 10 uM preincubated for 30 mins prior to LPS challenge measured after 24 hrs by ELISA. The class given is functional. The procedure, abridged: (§1)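 RAW 264.7 cells (ATCC) were grown in DMEM with 10% FBS and penicillin/streptomycin at 37 °C, 5% CO2. Cells were seeded at 400,000/well and incubated for 24 h, pretreated with compound for 30 min, then given 0.5 µg/mL LPS for 24 h. Medium TNF-α or IL-6 was measured by ELISA and normalized to total protein of viable cell pellets.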
For orientation: ELISA stands for enzyme-linked immunosorbent assay.

For data set [2], the system named is RAW264.7. Description: Inhibition of LPS-induced TNF-alpha production in mouse RAW264.7 cells at 10 uM preincubated for 30 mins prior to LPS challenge measured after 24 hrs by ELISA. The class given is functional. The method in brief: as §1
Data set [3] deals with Mus musculus. Description: Antiinflammatory activity in LPS-induced C57BL/6 mouse sepsis model assessed as inhibition of neutrophils infiltration in lung by measuring MPO activity at 10 mg/kg, iv administered 15 mins prior to LPS challenge measured after 6 hrs in presence of O-dianisidine dihydrochloride relative to control. The format is functional, organism-based. The method in brief: (§2)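 Mice were given 10 mg/kg iv 15 min before 20 mg/kg LPS or without LPS; saline served as control, and animals were killed 6 h later. Lung supernatants were incubated with 0.01% H2O2 and O-dianisidine dihydrochloride 0.167 mg/mL for 30 min, with absorbance change at 460 nm. One unit degrades 1 µmol peroxide/min at 37 °C; values are expressed as units/g lung.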

For data set [4], the system named is Mus musculus. Description: Decrease in MPO activity in C57BL/6 mouse lung at 10 mg/kg, iv after 6 hrs in presence of O-dianisidine dihydrochloride relative to control. The class given is ADME, organism-based. The following applies: in vivo. The method in brief: as §2
In data set [5] the test system is Mus musculus. The data set can be described thus: Antiinflammatory activity in LPS-induced C57BL/6 mouse sepsis model assessed as reduction in airspace inflammation in lung at 10 mg/kg, iv administered 15 mins prior to LPS challenge measured after 6 hrs by hematoxylin and eosin staining. The format is functional, organism-based. The procedure, abridged: (§3)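 Male C57BL/6 mice (18-22 g), randomized into groups. Compound at 10 mg/kg was given by tail-vein injection 15 min before LPS 20 mg/kg; controls received saline. Animals were sacrificed 6 h after LPS. Lung was fixed in 4% paraformaldehyde, paraffin-embedded, cut at 5 µm and H&E stained. A pathologist, blinded, scored alveolar congestion, hemorrhage, neutrophil infiltration and alveolar wall thickness/hyaline membrane.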

In data set [6] the test system is Mus musculus. The data set can be described thus: Antiinflammatory activity in LPS-induced C57BL/6 mouse sepsis model assessed as decrease in pulmonary lobule structural changes at 10 mg/kg, iv administered 15 mins prior to LPS challenge measured after 6 hrs by hematoxylin and eosin staining. The class given is functional, organism-based. The method in brief: as §3

The subject of data set [7] is Mus musculus. The data set can be described thus: Antiinflammatory activity in LPS-induced C57BL/6 mouse sepsis model assessed as inhibition of macrophage infiltration in lung at 10 mg/kg, iv administered 15 mins prior to LPS challenge measured after 6 hrs by F4/80 and hematoxylin-staining based microscopy. The format is functional, organism-based. The procedure, abridged:
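C57BL/6 males were dosed with 10 mg/kg iv (tail vein) 15 min before 20 mg/kg LPS and sacrificed 6 h later. Paraffin lung sections had antigen retrieval by pressure cooker in 10 mM citrate pH 6.5, then H2O2, 5% BSA block, anti-F4/80 overnight at 4 °C, HRP secondary, DAB and hematoxylin counterstain. The % F4/80-positive cells was counted in 10 random 200× fields per section.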

The subject of data set [8] is Mus musculus. Description: Downregulation of TNF-alpha mRNA level in lung of LPS-induced C57BL/6 mouse sepsis model at 10 mg/kg, iv administered 15 mins prior to LPS challenge measured after 6 hrs by RT-qPCR analysis. The format is functional, organism-based. The method in brief:
(§4)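 Male C57BL/6 mice were given 10 mg/kg by tail-vein injection 15 min before 20 mg/kg LPS and killed after 6 h; lungs were harvested. RNA was extracted with TRIZOL and quantified by real-time quantitative PCR as relative mRNA amount.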
On the technique in general: In qPCR the cycle at which signal appears reflects the starting amount.

Data set [9] concerns Mus musculus. The data set can be described thus: Downregulation of IL-6 mRNA level in lung of LPS-induced C57BL/6 mouse sepsis model at 10 mg/kg, iv administered 15 mins prior to LPS challenge measured after 6 hrs by RT-qPCR analysis. The class given is functional, organism-based. The method in brief: as §4
The test system of data set [10] is Mus musculus. Description: Downregulation of IL-12 mRNA level in lung of LPS-induced C57BL/6 mouse sepsis model at 10 mg/kg, iv administered 15 mins prior to LPS challenge measured after 6 hrs by RT-qPCR analysis. The class given is functional, organism-based. The method in brief: as §4
Data set [11] relates to Mus musculus. The data set can be described thus: Downregulation of IL-33 mRNA level in lung of LPS-induced C57BL/6 mouse sepsis model at 10 mg/kg, iv administered 15 mins prior to LPS challenge measured after 6 hrs by RT-qPCR analysis. The format is functional, organism-based. The procedure, abridged:
as §4

In data set [12] the test system is Mus musculus. The data set can be described thus: Downregulation of IL-1beta mRNA level in lung of LPS-induced C57BL/6 mouse sepsis model at 10 mg/kg, iv administered 15 mins prior to LPS challenge measured after 6 hrs by RT-qPCR analysis. The class given is functional, organism-based. The procedure, abridged: as §4
Data set [13] has as its system Mus musculus. The data set can be described thus: Downregulation of COX2 mRNA level in lung of LPS-induced C57BL/6 mouse sepsis model at 10 mg/kg, iv administered 15 mins prior to LPS challenge measured after 6 hrs by RT-qPCR analysis. The format is functional, organism-based. The procedure, abridged: as §4
For data set [14], the system named is RAW264.7. Description: Inhibition of LPS-induced IL6 production in mouse RAW264.7 cells preincubated for 30 mins prior to LPS challenge measured after 24 hrs by ELISA. The class given is functional, cell-based. The settings on record: Mus musculus, RAW264.7; read-out: IC50. The method in brief: as §1
Data set [15] concerns RAW264.7. Description: Inhibition of LPS-induced TNF-alpha production in mouse RAW264.7 cells preincubated for 30 mins prior to LPS challenge measured after 24 hrs by ELISA. The class given is functional, cell-based. The settings on record: Mus musculus, RAW264.7; read-out: IC50. The method in brief:
as §1

For data set [16], the species on record is Mus musculus. Description: Acute toxicity in C57BL/6 mouse liver by hematoxylin and eosin staining-based histopathologiacal analysis. The format is organism-based. The following applies: in vivo.
The species named for data set [17] is Mus musculus. The data set can be described thus: Acute toxicity in C57BL/6 mouse kidney by hematoxylin and eosin staining-based histopathologiacal analysis. The settings on record: in vivo. The format is organism-based.
For data set [18], the species on record is Mus musculus. Description: Acute toxicity in C57BL/6 mouse heart by hematoxylin and eosin staining-based histopathologiacal analysis. The format is organism-based. The settings on record: in vivo.
The subject of data set [19] is Mus musculus. Description: Toxicity in C57BL/6 mouse assessed as change in body weight at 20 mg/kg, iv administered for 7 days measured every 24 hrs of compound dosing relative to control. The class given is organism-based. The following applies: in vivo.
Data set [20] concerns Mus musculus. Description: Antiinflammatory activity in LPS-induced C57BL/6 mouse sepsis model assessed as suppression of TNF-alpha release in serum at 10 mg/kg, iv administered 15 mins prior to LPS challenge measured after 6 hrs relative to control. The class given is functional, organism-based. The method in brief:
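Male C57BL/6 mice, 18-22 g, were injected via tail vein with 10 mg/kg 15 min before 20 mg/kg LPS; controls received saline. Blood was taken with a heparinized syringe 6 h after LPS under anesthesia. Serum TNF-α was measured by ELISA (pg/mL).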

Molecules are shown by their SMILES. The source made the active and inactive calls. The rule behind the calls is not given here.

With `CCCn1c(-c2c[nH]c3ncccc23)nc2ccc(N3CCN(C)CC3)nc21`, the values for the inhibition at 10 µM with RAW264.7 [1] and in the data set with RAW264.7 [2] were 69.5% and 67.3%, respectively. For the same compound, the inhibition result in the data set on Mus musculus [3] and in the data set on Mus musculus [7] was “Active” in each case. Further, the Activity entry with Mus musculus [4] was “Non-toxic”. In addition, the result with Mus musculus [5], with Mus musculus [6], in the data set with Mus musculus [8], in the data set on Mus musculus [9], in the data set on Mus musculus [10] and in the data set with Mus musculus [11] was Active. In addition, the result in the data set with Mus musculus [12] and in the data set with Mus musculus [13] was inactive.
Take `CN1CCN(c2ccc(NC(=O)c3cc4cc(NC(=O)c5ccco5)ccc4n3Cc3ccc(C(F)(F)F)cc3)cc2)CC1`: the IC50 (as a rule, the concentration needed to halve the response being measured) in the data set with RAW264.7 [14] is 2.9 µM; in the data set with RAW264.7 [15] it was 2.66 µM. The Activity result in the data set filed under Mus musculus [16], in the data set listed under Mus musculus [17], in the data set listed under Mus musculus [18], in the data set with Mus musculus [19] and with Mus musculus [4] was “Non-toxic” in each case. Besides, the inhibition entry with Mus musculus [3] and in the data set on Mus musculus [7] was “Active” throughout. The result in the data set with Mus musculus [20], in the data set on Mus musculus [5], with Mus musculus [6], in the data set on Mus musculus [8], in the data set on Mus musculus [9] and in the data set on Mus musculus [10] was Active. Also, the result in the data set on Mus musculus [11], with Mus musculus [12] and in the data set on Mus musculus [13] was Active.
As for `CN1CCN(c2ccc(NC(=O)c3cc4cc(NC(=O)N(C)C)ccc4n3Cc3ccc(C(F)(F)F)cc3)cc2)CC1`, the figures for the IC50 in the data set with RAW264.7 [14] and in the data set on RAW264.7 [15] were 1.24 µM and 2.67 µM, respectively. Besides, the Activity entry in the data set filed under Mus musculus [16], in the data set listed under Mus musculus [17], in the data set filed under Mus musculus [18], in the data set on Mus musculus [19] and in the data set with Mus musculus [4] was “Non-toxic” each time. The inhibition entry with Mus musculus [3] and in the data set on Mus musculus [7] was “Active” in each case. Also, the result in the data set with Mus musculus [20], with Mus musculus [5], in the data set with Mus musculus [6], in the data set with Mus musculus [8], in the data set on Mus musculus [9] and in the data set on Mus musculus [10] was Active. Moreover, the result in the data set with Mus musculus [11], with Mus musculus [12] and with Mus musculus [13] was Active.

These data come from ChEMBL document CHEMBL3822416, “Design, Synthesis, and Structure-Activity Relationship Study of Novel Indole-2-carboxamide Derivatives as Anti-inflammatory Agents for the Treatment of Sepsis” (J Med Chem, 2016).
